Measured values reported in ChEMBL document CHEMBL1629677, “A small-molecule dengue virus entry inhibitor” (Antimicrob Agents Chemother, 2009).
Active and inactive are the calls of the source. No cut-off for these calls is given here.

How the values were obtained:
Dengue virus [1] = test: Antiviral activity against Dengue virus NGC infected in human A549 cells assessed as colocalization of virus measured as E protin signal after 2 hrs by confocal microscopy; assay type: functional, organism-based
Procedure, shortened: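 Virus pre-incubated with biotinylated compound, then passed through a gel-filtration spin column. Eluate used to infect A549 cells on coverslips for 2 h at 37°C. Cells fixed in formaldehyde for 15 min, compound detected with streptavidin-FITC and virus with anti-E antibody. Confocal microscopy.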

Dengue virus [2] = test: Antiviral activity against Dengue virus NGC infected in human A549 cells assessed as decrease in viral E protein production after 48 hrs by CFI assay; assay type: functional, organism-based; conditions: A549, 48 h
Procedure, shortened: (§1)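 A549 or BHK21 cells at 2 x 10^4/well grown overnight, then infected at MOI 0.3 with compound dilutions for 1 h at 37°C. Inoculum replaced by medium with compound for 48 h. Methanol-fixed, probed with anti-E antibody 4G2 and HRP anti-mouse IgG, developed with TMB, absorbance at 450 nm. EC50 by nonlinear regression of mean absorbance vs log concentration.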

Dengue virus [3] = test: Antiviral activity against 0.0001 MOI Dengue virus NGC infected in Cricetinae BHK21 cells assessed as decrease in viral E protein production […] by plaque reduction assay; assay type: functional, organism-based; conditions: BHK-21
[4] = Cytotoxicity against human A549 cells after 48 hrs by celltiter-glo luminescent cell viability assay; assay type: cell-based
Procedure, shortened: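 A549 cells plated and compound added as in the immunodetection assay, then incubated for 48 h. Viability by CellTiter-Glo luminescence relative to DMSO-treated cells, giving CC50.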

Dengue virus [5] = test: Antiviral activity against 25 MOI Dengue virus NGC infected in human A549 cells assessed as colocalized virus with endocytosed dextran by confocal microscopy; assay type: functional, organism-based
Procedure, shortened: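 A549 cells on coverslips (1 x 10^5/well) infected at MOI 0.3? no: MOI 25 with 5 µM compound for 7 h. Rhodamine-dextran 20 mg/ml added for 20 min at 37°C, then methanol fixation and anti-E 4G2 staining with FITC secondary. Examined by confocal microscopy.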

Dengue virus [6] = test: Antiviral activity against Dengue virus NGC infected in human A549 cells assessed as viral antigen expression at 0.2 microM; assay type: functional
Dengue virus [7] = test: Antiviral activity against Dengue virus NGC infected in human A549 cells assessed as change in endosomal pH at 0.2 microM by Lysosensor green DND189 accumulation assay; assay type: functional, organism-based
Procedure, shortened: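 A549 cells on coverslips exposed to compound or bafilomycin A1 in Ham's F-12 with 2% FBS for 4 h at 37°C; 0.9% DMSO as control. Stained with 0.5 µM Lysosensor green DND-189 for 2 min at room temperature, washed, and imaged live by fluorescence microscopy.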

Dengue virus [8] = test: Binding affinity to Dengue virus particles by liquid chromatography
Procedure, shortened: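 Dengue virus (6 x 10^7 PFU) incubated with 5 µM compound at room temperature for 30 min, then loaded onto a gel-filtration spin column and centrifuged. Eluate analysed by LC-MS/MS in multiple-reaction-monitoring mode. Compound without virus run as a control.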

dengue virus type 1 = test: Antiviral activity against DENV-1 isolate My97-10245 infected in Cricetinae BHK21 cells assessed as decrease in viral E protein production after 48 hrs by CFI assay; assay type: functional, organism-based; conditions: isolate My97-10245, BHK-21, 48 h; procedure, shortened: as §1
dengue virus type 2 [9] = test: Antiviral activity against DENV-2 NGC infected in human A549 cells assessed as decrease in viral E protein production after 48 hrs by CFI assay; assay type: functional, organism-based; conditions: A549, 48 h; procedure, shortened: as §1
dengue virus type 2 [10] = test: Antiviral activity against DENV-2 NGC infected in Cricetinae BHK21 cells assessed as decrease in viral E protein production after 48 hrs by CFI assay; assay type: functional, organism-based; conditions: BHK-21, 48 h; procedure, shortened: as §1
dengue virus type 3 = test: Antiviral activity against DENV-3 isolate My99-21531 infected in Cricetinae BHK21 cells assessed as decrease in viral E protein production after 48 hrs by CFI assay; assay type: functional, organism-based; conditions: isolate My99-21531, BHK-21, 48 h; procedure, shortened: as §1
dengue virus type 4 = test: Antiviral activity against DENV-4 isolate My01-22713 infected in Cricetinae BHK21 cells assessed as decrease in viral E protein production after 48 hrs by CFI assay; assay type: functional, organism-based; conditions: isolate My01-22713, BHK-21, 48 h; procedure, shortened: as §1
Yellow fever virus = test: Antiviral activity against Yellow fever virus 17D infected in human A549 cells assessed as decrease in viral E protein production after 48 hrs by CFI assay; assay type: functional, cell-based; conditions: A549, 48 h; procedure, shortened: as §1
[11] = Antiviral activity against Japanese encephalitis virus Nakayama infected in Cricetinae BHK21 cells assessed as decrease in viral E protein production after 48 hrs by CFI assay; assay type: functional, cell-based, Japanese encephalitis virus strain Nakayama; conditions: BHK-21, 48 h; procedure, shortened: as §1
West Nile virus = test: Antiviral activity against West nile virus B956 infected in Cricetinae BHK21 cells assessed as decrease in viral E protein production after 48 hrs by CFI assay; assay type: functional, organism-based; conditions: B956, BHK-21, 48 h; procedure, shortened: as §1
Dengue virus [12] = test: Antiviral activity against Dengue virus NGC infected in human A549 cells assessed as decrease in viral E protein production during early stage of virus life cucle by CFI assay; assay type: functional, organism-based; conditions: TDE = time-dependent effect
Procedure, shortened: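 A549 cells infected at MOI 0.3 for 1 h at 37°C. Compound dilutions were present during infection only, after infection only, or throughout. Alternatively, a fixed concentration was added at 0–120 min after virus. E protein measured by immunodetection at 48 h. Duplicate wells in two experiments, or three independent experiments for the time course.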

Dengue virus [13] = test: Antiviral activity against 25 MOI Dengue virus NGC infected in human A549 cells assessed as inhibition of NS3 protein production by CFI assay; assay type: functional, organism-based
Procedure, shortened: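 A549 cells on coverslips infected at MOI 25 with or without compound for 7 h. Methanol-fixed and stained with anti-E 4G2 and anti-NS3 antibodies plus fluorescent secondaries, DAPI mounting. Immunofluorescence microscopy.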

## O=C(CCCC[C@@H]1SC[C@H]2NC(=O)N[C@@H]12)NCCOCCOCCNc1nc(-c2ccc(-c3ccc(Cl)cc3)s2)c2ccccc2n1
Dengue virus [1]
  Activity: inactive
Dengue virus [2]
  EC50: 234 nM

## CC(=O)c1cccc(-c2ccc(-c3ccnc(NC4CC(C)(C)NC(C)(C)C4)n3)s2)c1
Dengue virus [2]
  EC50: 900 nM
Dengue virus [3]
  EC50: 300 nM
[4]
  CC50 at 48 h: > 20000 nM

## Clc1ccc(-c2ccc(-c3ccnc(N4CCNCC4)n3)s2)cc1
Dengue virus [2]
  EC50: 90 nM
Dengue virus [3]
  EC50: 41 nM
[4]
  CC50 at 48 h: > 20000 nM

## Clc1ccc(-c2ccc(-c3nc(NCc4cccnc4)nc4ccccc34)s2)cc1
Dengue virus [5]
  Activity: Active
Dengue virus [6]
  Activity: >50%
Dengue virus [7]
  Activity: inactive
Dengue virus [8]
  Activity: Active
Dengue virus [2]
  EC50: 70 nM
Dengue virus type 1
  EC50: 108 nM
Dengue virus type 2 [9]
  EC50: 119 nM
Dengue virus [3]
  EC50: 198 nM
[4]
  CC50 at 48 h: > 20000 nM
Dengue virus type 2 [10]
  EC50: 68 nM
Dengue virus type 3
  EC50: 496 nM
Dengue virus type 4
  EC50: 334 nM
Yellow fever virus
  EC50: 470 nM
[11]
  EC50: 1420 nM
West Nile virus
  EC50: 564 nM
Dengue virus [12]
  Activity: tde
Dengue virus [13]
  Activity: Active

## CC1(C)CC(Nc2nc(-c3ccc(-c4ccc(Cl)cc4)s3)c3ccccc3n2)CC(C)(C)N1
Dengue virus [2]
  EC50: 40 nM
Dengue virus [3]
  EC50: 84 nM
[4]
  CC50 at 48 h: 18600 nM

## CC1(C)CC(Nc2nccc(-c3ccc(-c4ccc(Cl)cc4)s3)n2)CC(C)(C)N1
Dengue virus [2]
  EC50: 270 nM
Dengue virus [3]
  EC50: 320 nM
[4]
  CC50 at 48 h: > 20000 nM

## CC(C)(N)/C=C/c1cccc(-c2ccc(-c3ccnc(NC4CC(C)(C)NC(C)(C)C4)n3)s2)n1
Dengue virus [2]
  EC50: 1690 nM
Dengue virus [3]
  EC50: 310 nM
[4]
  CC50 at 48 h: > 20000 nM
